ChEMBL document CHEMBL2040715, “Discovery of a Potent HIV Integrase Inhibitor that Leads to a Prodrug with Significant anti-HIV Activity” (ACS Med Chem Lett, 2011)

Assays:
Liver microsomes [1] = test: Drug metabolism in human liver microsomes assessed as 3-acetyl-5-(2,4-difluorobenzyl)-1-(2-fluorobenzyl)pyridin-2(1H)-one production at 200 uM incubated for 3 mins prior to NADPH-addition by RP-HPLC analysis; format: ADME, Microsome; details: 0.05 h
Cytochrome P450 3A4 [2] = molecular target: T1, Cytochrome P450 3A4 (Homo sapiens, UniProt P08684); test: Activation of CYP3A4 in human liver microsomes incubated for 3 mins prior to NAPDH-addition measured after 30 mins by RP-HPLC analysis; format: ADME, Microsome; details: 0.5 h
T1 sequence (P08684 whole entry): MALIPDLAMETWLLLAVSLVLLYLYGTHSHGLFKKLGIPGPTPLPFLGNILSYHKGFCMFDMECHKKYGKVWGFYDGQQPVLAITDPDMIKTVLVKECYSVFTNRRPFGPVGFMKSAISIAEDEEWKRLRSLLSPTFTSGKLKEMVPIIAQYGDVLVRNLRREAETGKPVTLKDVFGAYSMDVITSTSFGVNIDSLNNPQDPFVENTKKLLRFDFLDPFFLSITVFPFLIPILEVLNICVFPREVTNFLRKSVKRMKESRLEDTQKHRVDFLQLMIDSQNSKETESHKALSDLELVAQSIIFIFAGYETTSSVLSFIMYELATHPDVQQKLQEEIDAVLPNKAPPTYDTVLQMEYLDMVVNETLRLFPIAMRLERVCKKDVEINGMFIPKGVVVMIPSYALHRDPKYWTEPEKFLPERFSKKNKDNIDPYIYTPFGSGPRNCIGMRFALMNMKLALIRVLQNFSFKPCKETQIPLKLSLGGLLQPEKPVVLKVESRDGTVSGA

Cytochrome P450 3A4 [3] = molecular target: T1, Cytochrome P450 3A4; test: Inhibition of CYP3A4 in human liver microsomes using triazolam as substrate incubated for 3 mins prior to NAPDH-addition measured after 30 mins by RP-HPLC analysis; format: ADME, Microsome
In short: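 For CYP3A4 with triazolam as substrate (50 mM stock; 200 μM listed), pooled human liver microsomes were used at 0.4 mg/mL protein. Incubation was 30 min with varying inhibitor concentrations, and IC50 came from kinetic analysis.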

[4] = molecular target: Human immunodeficiency virus type 1 integrase (Human immunodeficiency virus 1) (UniProt Q7ZJM1); test: (§1) Inhibition of HIV1 integrase-mediated strand transfer
Sequence of Human immunodeficiency virus type 1 integrase (Human immunodeficiency virus 1) (Q7ZJM1 as listed by the source): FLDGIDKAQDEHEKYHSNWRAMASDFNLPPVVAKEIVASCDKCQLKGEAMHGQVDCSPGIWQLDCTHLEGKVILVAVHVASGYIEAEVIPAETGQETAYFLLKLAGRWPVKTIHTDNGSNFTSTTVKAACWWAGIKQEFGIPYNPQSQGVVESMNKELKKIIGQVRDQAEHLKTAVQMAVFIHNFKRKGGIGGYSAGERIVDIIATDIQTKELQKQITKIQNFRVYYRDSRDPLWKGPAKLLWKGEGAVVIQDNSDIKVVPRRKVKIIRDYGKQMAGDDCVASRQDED

[5] = molecular target: Human immunodeficiency virus type 1 integrase (Human immunodeficiency virus 1, UniProt Q7ZJM1); test: as §1
Sequence of Human immunodeficiency virus type 1 integrase (Q7ZJM1 whole entry): as the sequence (Q7ZJM1 as listed by the source) above

Cytochrome P450 2D6 = Cytochrome P450 2D6 (Homo sapiens, UniProt P10635); test: Inhibition of CYP2D6 in human liver microsomes using dextromethorphan as substrate incubated for 3 mins prior to NAPDH-addition measured after 60 mins by RP-HPLC analysis
Sequence of Cytochrome P450 2D6 (P10635 whole entry): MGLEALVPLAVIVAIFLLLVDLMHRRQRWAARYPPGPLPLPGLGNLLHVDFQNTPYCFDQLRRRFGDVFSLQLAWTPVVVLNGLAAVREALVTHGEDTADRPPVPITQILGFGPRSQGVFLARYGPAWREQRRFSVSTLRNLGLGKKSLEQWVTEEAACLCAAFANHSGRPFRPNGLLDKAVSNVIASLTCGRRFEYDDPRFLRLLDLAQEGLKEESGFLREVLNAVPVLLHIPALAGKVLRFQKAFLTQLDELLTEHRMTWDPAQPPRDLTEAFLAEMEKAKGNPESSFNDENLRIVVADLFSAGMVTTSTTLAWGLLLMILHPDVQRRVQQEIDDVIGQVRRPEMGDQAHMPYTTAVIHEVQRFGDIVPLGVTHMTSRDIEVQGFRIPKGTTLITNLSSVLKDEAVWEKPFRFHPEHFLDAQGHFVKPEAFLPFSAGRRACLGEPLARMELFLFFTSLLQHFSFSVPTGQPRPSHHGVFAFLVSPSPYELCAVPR

Cytochrome P450 3A4 [6] = molecular target: T1, Cytochrome P450 3A4; test: Inhibition of CYP3A4 in human liver microsomes using testosterone as substrate incubated for 3 mins prior to NAPDH-addition measured after 30 mins by RP-HPLC analysis; format: ADME, Microsome
In short: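 CYP3A4 inhibition used pooled human liver microsomes at 0.3 mg/mL protein with testosterone as substrate (50 mM stock; 100 μM listed). Incubation ran 30 min across varying inhibitor concentrations, and kinetic analysis gave the IC50.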

[7] = molecular target: T2, UDP-glucuronosyltransferase 1A4 (Homo sapiens, UniProt P22310); test: Activity at UGT1A4 in human liver microsomes at 50 uM incubated for 3 mins prior to NADPH-addition measured up to 120 mins by HPLC/UV analysis; format: ADME, Microsome
T2 sequence (P22310 whole entry): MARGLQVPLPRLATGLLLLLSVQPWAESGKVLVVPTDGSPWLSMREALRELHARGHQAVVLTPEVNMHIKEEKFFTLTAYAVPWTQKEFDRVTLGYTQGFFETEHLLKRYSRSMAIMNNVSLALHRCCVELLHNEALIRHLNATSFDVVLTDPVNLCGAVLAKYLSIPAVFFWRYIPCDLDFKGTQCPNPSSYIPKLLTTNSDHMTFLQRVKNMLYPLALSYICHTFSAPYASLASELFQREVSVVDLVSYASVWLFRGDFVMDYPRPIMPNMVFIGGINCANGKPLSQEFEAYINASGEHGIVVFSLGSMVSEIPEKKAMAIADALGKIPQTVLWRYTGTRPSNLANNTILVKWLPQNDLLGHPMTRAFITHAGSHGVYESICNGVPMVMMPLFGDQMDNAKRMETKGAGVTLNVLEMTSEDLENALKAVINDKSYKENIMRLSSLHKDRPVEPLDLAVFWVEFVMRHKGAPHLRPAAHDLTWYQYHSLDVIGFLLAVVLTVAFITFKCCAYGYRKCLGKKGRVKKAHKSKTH

Liver microsomes [8] = test: Half life in human liver microsomes at 200 uM incubated for 3 mins prior to NADPH-addition by RP-HPLC analysis; format: ADME, Microsome; details: 0.05 h
In short: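 Pooled human liver microsomes were preincubated with test compound, and the reaction was started with NADPH at 37 °C. Samples were taken at several times up to 3 h and quenched with cold acetonitrile. Precipitated protein was removed by centrifugation, then HPLC with UV detection measured parent remaining, from which the in vitro half-life was derived.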

[9] = molecular target: T3, UDP-glucuronosyltransferase 1A1 (Homo sapiens, UniProt P22309); test: Activity at UGT1A1 in human liver microsomes at 50 uM incubated for 3 mins prior to NADPH-addition measured up to 120 mins by HPLC/UV analysis; format: ADME, Microsome
T3 sequence (P22309 whole entry): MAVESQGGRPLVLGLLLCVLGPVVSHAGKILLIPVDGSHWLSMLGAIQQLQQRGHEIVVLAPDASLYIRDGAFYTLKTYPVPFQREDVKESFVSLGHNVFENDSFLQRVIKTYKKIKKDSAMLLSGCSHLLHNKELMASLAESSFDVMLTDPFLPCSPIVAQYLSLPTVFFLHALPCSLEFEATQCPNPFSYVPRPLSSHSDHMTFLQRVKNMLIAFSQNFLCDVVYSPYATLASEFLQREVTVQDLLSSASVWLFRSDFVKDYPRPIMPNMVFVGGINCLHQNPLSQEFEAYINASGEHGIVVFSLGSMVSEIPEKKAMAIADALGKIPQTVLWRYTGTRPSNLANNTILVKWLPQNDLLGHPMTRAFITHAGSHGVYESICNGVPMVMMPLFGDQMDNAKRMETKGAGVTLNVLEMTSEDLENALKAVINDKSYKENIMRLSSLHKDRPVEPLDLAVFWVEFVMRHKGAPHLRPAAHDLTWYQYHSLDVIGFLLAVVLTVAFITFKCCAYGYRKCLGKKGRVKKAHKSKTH

[10] = molecular target: T4, UDP-glucuronosyltransferase 1A6 (Homo sapiens, UniProt P19224); test: Activity at UGT1A6 in human liver microsomes at 50 uM incubated for 3 mins prior to NADPH-addition measured up to 120 mins by HPLC/UV analysis; format: ADME, Microsome
T4 sequence (P19224 whole entry): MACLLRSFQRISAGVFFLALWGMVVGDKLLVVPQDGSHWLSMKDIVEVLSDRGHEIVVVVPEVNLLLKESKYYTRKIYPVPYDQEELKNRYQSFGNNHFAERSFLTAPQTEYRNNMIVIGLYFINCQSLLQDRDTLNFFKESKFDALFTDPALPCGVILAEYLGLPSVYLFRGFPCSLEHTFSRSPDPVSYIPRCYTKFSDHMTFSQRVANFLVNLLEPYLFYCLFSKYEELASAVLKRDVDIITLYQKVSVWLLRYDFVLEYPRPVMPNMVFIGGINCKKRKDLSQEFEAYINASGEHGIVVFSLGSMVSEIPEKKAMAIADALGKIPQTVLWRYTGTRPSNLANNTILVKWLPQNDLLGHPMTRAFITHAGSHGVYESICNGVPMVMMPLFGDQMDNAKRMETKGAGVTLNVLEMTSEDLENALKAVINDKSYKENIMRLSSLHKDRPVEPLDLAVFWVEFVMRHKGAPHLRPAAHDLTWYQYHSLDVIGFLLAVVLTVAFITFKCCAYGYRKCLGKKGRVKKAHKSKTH

SMILES: O=C(O)/C(O)=C/C(=O)c1cc(Cc2ccc(F)cc2F)cn(Cc2ccccc2F)c1=O
- Drug metabolism (Liver microsomes [1]): Active
- Activity (Cytochrome P450 3A4 [2]): Not Active
- IC50 (Cytochrome P450 3A4 [3]): > 200000 nM
- IC90 [4]: 97 nM
- IC50 [5]: 6 nM
- IC50 (Cytochrome P450 2D6): > 200000 nM
- IC50 (Cytochrome P450 3A4 [6]): > 200000 nM
- Activity [7]: Not Active
- t1/2 (Liver microsomes [8]): > 3 h
- Activity [9]: Not Active
- Activity [10]: Not Active
